Experiments:
Type in all cases: functional
Details in all cases: read-out: Activity
CCRF-CEM = experiment: Growth inhibition of human CCRF-CEM cells assessed as cell growth at 10 uM relative to untreated control
How it was run: (§1)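 NCI DTP 60-cell-line screen, first stage: a single 10 µM dose of compound given to the human tumour panel. Result reported as percent growth relative to control, on a mean growth graph.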

SK-MEL-28 = experiment: Growth inhibition of human SK-MEL-28 cells assessed as cell growth at 10 uM relative to untreated control
How it was run: (§2)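 First stage of the NCI DTP 60 human tumour cell-line screen. Cells were exposed to a single dose of 10 µM. Output is reported as growth % relative to control.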

LOX IMVI = experiment: Growth inhibition of human LOXIMVI cells assessed as cell growth at 10 uM relative to untreated control; how it was run: as §1
NCI-H322M = experiment: Growth inhibition of human NCI-H322M cells assessed as cell growth at 10 uM relative to untreated control; how it was run: as §2
MDA-MB-231 = experiment: Growth inhibition of human MDA-MB-231 cells assessed as cell growth at 10 uM relative to untreated control; how it was run: as §2
SF-268 = experiment: Growth inhibition of human SF268 cells assessed as cell growth at 10 uM relative to untreated control; how it was run: as §2
IGROV-1 = experiment: Growth inhibition of human IGROV1 cells assessed as cell growth at 10 uM relative to untreated control; how it was run: as §1
HOP-62 = experiment: Growth inhibition of human HOP62 cells assessed as cell growth at 10 uM relative to untreated control; how it was run: as §1
SW-620 = experiment: Growth inhibition of human SW620 cells assessed as cell growth at 10 uM relative to untreated control
How it was run: (§3)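 This is the first stage of the NCI DTP 60-human-tumour-cell-line screen, covering nine tissue types. Cells receive a single dose of the test compound, and the output is reported as mean growth %.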

M14 = experiment: Growth inhibition of human M14 cells assessed as cell growth at 10 uM relative to untreated control; how it was run: as §1
SK-MEL-2 = experiment: Growth inhibition of human SK-MEL-2 cells assessed as cell growth at 10 uM relative to untreated control; how it was run: as §2
MDA-MB-435 = experiment: Growth inhibition of human MDA-MB-435 cells assessed as cell growth at 10 uM relative to untreated control; how it was run: as §2
[1] = Growth inhibition of human […] cells assessed as cell growth at 10 uM relative to untreated control; how it was run: as §2
SNB-19 = experiment: Growth inhibition of human SNB19 cells assessed as cell growth at 10 uM relative to untreated control; how it was run: as §3
786-0 = experiment: Growth inhibition of human 786-0 cells assessed as cell growth at 10 uM relative to untreated control; how it was run: as §1
EKVX = experiment: Growth inhibition of human EKVX cells assessed as cell growth at 10 uM relative to untreated control; how it was run: as §1
Malme-3M = experiment: Growth inhibition of human MALME-3M cells assessed as cell growth at 10 uM relative to untreated control; how it was run: as §1
NCI-H23 = experiment: Growth inhibition of human NCI-H23 cells assessed as cell growth at 10 uM relative to untreated control; how it was run: as §2
HCT-116 = experiment: Growth inhibition of human HCT116 cells assessed as cell growth at 10 uM relative to untreated control; how it was run: as §1
CAKI-1 = experiment: Growth inhibition of human Caki1 cells assessed as cell growth at 10 uM relative to untreated control; how it was run: as §1
K562 = experiment: Growth inhibition of human K562 cells assessed as cell growth at 10 uM relative to untreated control; how it was run: as §1
HOP-92 = experiment: Growth inhibition of human HOP92 cells assessed as cell growth at 10 uM relative to untreated control; how it was run: as §1
HL-60(TB) = experiment: Growth inhibition of human HL-60(TB) cells assessed as cell growth at 10 uM relative to untreated control
How it was run: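 NCI DTP NCI-60 screen, first stage: a single dose applied to 60 human tumour cell lines from nine tissue types. Output is reported as growth %.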

SK-OV-3 = experiment: Growth inhibition of human SKOV3 cells assessed as cell growth at 10 uM relative to untreated control; how it was run: as §2
T47D = experiment: Growth inhibition of human T47D cells assessed as cell growth at 10 uM relative to untreated control; how it was run: as §3
A498 = experiment: Growth inhibition of human A498 cells assessed as cell growth at 10 uM relative to untreated control; how it was run: as §1
SR = experiment: Growth inhibition of human SR cells assessed as cell growth at 10 uM relative to untreated control; how it was run: as §3
DU-145 = experiment: Growth inhibition of human DU145 cells assessed as cell growth at 10 uM relative to untreated control; how it was run: as §1
HCC 2998 = experiment: Growth inhibition of human HCC2998 cells assessed as cell growth at 10 uM relative to untreated control; how it was run: as §1
SN12C = experiment: Growth inhibition of human SN12C cells assessed as cell growth at 10 uM relative to untreated control; how it was run: as §3
NCI-H460 = experiment: Growth inhibition of human NCI-H460 cells assessed as cell growth at 10 uM relative to untreated control; how it was run: as §2
OVCAR-3 = experiment: Growth inhibition of human OVCAR3 cells assessed as cell growth at 10 uM relative to untreated control; how it was run: as §2
OVCAR-5 = experiment: Growth inhibition of human OVCAR5 cells assessed as cell growth at 10 uM relative to untreated control; how it was run: as §2
ACHN = experiment: Growth inhibition of human ACHN cells assessed as cell growth at 10 uM relative to untreated control; how it was run: as §1
[2] = Growth inhibition of human Hs 578T cells assessed as cell growth at 10 uM relative to untreated control; how it was run: as §1
NCI/ADR-RES = experiment: Growth inhibition of human NCI/ADR-RES cells assessed as cell growth at 10 uM relative to untreated control; how it was run: as §2
NCI-H226 = experiment: Growth inhibition of human NCI-H226 cells assessed as cell growth at 10 uM relative to untreated control; how it was run: as §2
SK-MEL-5 = experiment: Growth inhibition of human SK-MEL-5 cells assessed as cell growth at 10 uM relative to untreated control; how it was run: as §2
SF-295 = experiment: Growth inhibition of human SF295 cells assessed as cell growth at 10 uM relative to untreated control; how it was run: as §2
HCT-15 = experiment: Growth inhibition of human HCT15 cells assessed as cell growth at 10 uM relative to untreated control; how it was run: as §1
BT-549 = experiment: Growth inhibition of human BT549 cells assessed as cell growth at 10 uM relative to untreated control; how it was run: as §1
PC-3 = experiment: Growth inhibition of human PC3 cells assessed as cell growth at 10 uM relative to untreated control; how it was run: as §2
MDA-MB-468 = experiment: Growth inhibition of human MDA-MB-468 cells assessed as cell growth at 10 uM relative to untreated control; how it was run: as §2
TK-10 = experiment: Growth inhibition of human TK10 cells assessed as cell growth at 10 uM relative to untreated control; how it was run: as §3
MCF7 = experiment: Growth inhibition of human MCF7 cells assessed as cell growth at 10 uM relative to untreated control; how it was run: as §2
RXF 393 = experiment: Growth inhibition of human RXF393 cells assessed as cell growth at 10 uM relative to untreated control; how it was run: as §2
UACC-62 = experiment: Growth inhibition of human UACC62 cells assessed as cell growth at 10 uM relative to untreated control; how it was run: as §3
UO-31 = experiment: Growth inhibition of human UO31 cells assessed as cell growth at 10 uM relative to untreated control; how it was run: as §3
KM12 = experiment: Growth inhibition of human KM12 cells assessed as cell growth at 10 uM relative to untreated control; how it was run: as §1
SNB-75 = experiment: Growth inhibition of human SNB75 cells assessed as cell growth at 10 uM relative to untreated control; how it was run: as §3
SF-539 = experiment: Growth inhibition of human SF539 cells assessed as cell growth at 10 uM relative to untreated control; how it was run: as §2
HT-29 = experiment: Growth inhibition of human HT-29 cells assessed as cell growth at 10 uM relative to untreated control; how it was run: as §1
MOLT-4 = experiment: Growth inhibition of human MOLT4 cells assessed as cell growth at 10 uM relative to untreated control; how it was run: as §2
NCI-H522 = experiment: Growth inhibition of human NCI-H522 cells assessed as cell growth at 10 uM relative to untreated control; how it was run: as §2

Q: Which results are given for N=C1c2nc3n(c2C(=O)c2nc4n(c21)CCCCC4)CCCCC3?
A: growth at 10 µM (CCRF-CEM): 104%; growth at 10 µM (SK-MEL-28): 118%; growth at 10 µM (LOX IMVI): 92%; growth at 10 µM (NCI-H322M): 110%; growth at 10 µM (MDA-MB-231): 117%; growth at 10 µM (SF-268): 108%; growth at 10 µM (IGROV-1): 130%; growth at 10 µM (HOP-62): 122%; growth at 10 µM (SW-620): 105%; growth at 10 µM (M14): 108%; growth at 10 µM (SK-MEL-2): 118%; growth at 10 µM (MDA-MB-435): 111%; growth at 10 µM [1]: 99.1%; growth at 10 µM (SNB-19): 113%; growth at 10 µM (786-0): 120%; growth at 10 µM (EKVX): 103%; growth at 10 µM (Malme-3M): 103%; growth at 10 µM (NCI-H23): 97.3%; growth at 10 µM (HCT-116): 107%; growth at 10 µM (CAKI-1): 95.1%; growth at 10 µM (K562): 102%; growth at 10 µM (HOP-92): 126%; growth at 10 µM (HL-60(TB)): 103%; growth at 10 µM (SK-OV-3): 107%; growth at 10 µM (T47D): 116%; growth at 10 µM (A498): 91.6%; growth at 10 µM (SR): 91.8%; growth at 10 µM (DU-145): 113%; growth at 10 µM (HCC 2998): 112%; growth at 10 µM (SN12C): 106%; growth at 10 µM (NCI-H460): 92.6%; growth at 10 µM (OVCAR-3): 111%; growth at 10 µM (OVCAR-5): 123%; growth at 10 µM (ACHN): 105%; growth at 10 µM [2]: 112%; growth at 10 µM (NCI/ADR-RES): 110%; growth at 10 µM (NCI-H226): 98.2%; growth at 10 µM (SK-MEL-5): 88.7%; growth at 10 µM (SF-295): 93.8%; growth at 10 µM (HCT-15): 109%; growth at 10 µM (BT-549): 110%; growth at 10 µM (PC-3): 113%; growth at 10 µM (MDA-MB-468): 99.8%; growth at 10 µM (TK-10): 142%; growth at 10 µM (MCF7): 94.5%; growth at 10 µM (RXF 393): 102%; growth at 10 µM (UACC-62): 110%; growth at 10 µM (UO-31): 83.7%; growth at 10 µM (KM12): 106%; growth at 10 µM (SNB-75): 105%; growth at 10 µM (SF-539): 105%; growth at 10 µM (HT-29): 106%; growth at 10 µM (MOLT-4): 93.7%; growth at 10 µM (NCI-H522): 90.9%

From ChEMBL document CHEMBL2021842, “COMPARE analysis of the toxicity of an iminoquinone derivative of the imidazo[5,4-f]benzimidazoles with NAD(P)H:quinone oxidoreductase 1 (NQO1) activity and computational docking of quinones as NQO1 substrates” (Bioorg Med Chem, 2012)
